From ChEMBL document CHEMBL1129335, “Synthesis and structure-activity relationships of 2-substituted D-tryptophan-containing peptidic endothelin receptor antagonists: importance of the C-2 substituent of the D-tryptophan residue for endothelin A and B receptor subtype selectivity” (J Med Chem, 1996)
Blank lines part the entries; values can stand above or below the compound they belong to.

Tests used:
Endothelin-1 receptor [1] = molecular target: T1, Endothelin-1 receptor (Sus scrofa, UniProt Q29010); assay: Binding affinity towards endothelin A receptor in porcine aortic smooth muscle membranes.
T1 sequence (Q29010 whole entry): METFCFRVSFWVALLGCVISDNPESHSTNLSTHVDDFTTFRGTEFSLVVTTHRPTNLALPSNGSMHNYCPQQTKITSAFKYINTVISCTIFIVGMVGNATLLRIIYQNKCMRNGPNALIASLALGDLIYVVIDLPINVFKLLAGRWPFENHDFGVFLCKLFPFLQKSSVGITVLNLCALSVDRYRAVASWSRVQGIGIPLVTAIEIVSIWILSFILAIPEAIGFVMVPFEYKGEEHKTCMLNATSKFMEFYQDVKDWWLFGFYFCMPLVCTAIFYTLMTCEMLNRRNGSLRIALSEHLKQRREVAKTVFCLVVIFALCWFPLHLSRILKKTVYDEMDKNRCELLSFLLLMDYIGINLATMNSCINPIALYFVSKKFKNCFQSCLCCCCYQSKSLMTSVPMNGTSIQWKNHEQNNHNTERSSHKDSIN
Method in brief: (§1)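 Competitive binding in porcine membranes: aortic smooth muscle for ETA and cerebellum for ETB, run by a previously reported method. Variation was generally within 10%.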

Endothelin-1 receptor [2] = molecular target: T2, Endothelin-1 receptor (Homo sapiens, UniProt P25101); assay: Binding affinity towards Endothelin A receptor in human neuroblastoma-derived cell line SK-N-MC membranes; assay type: cell-based
T2 sequence (P25101 whole entry): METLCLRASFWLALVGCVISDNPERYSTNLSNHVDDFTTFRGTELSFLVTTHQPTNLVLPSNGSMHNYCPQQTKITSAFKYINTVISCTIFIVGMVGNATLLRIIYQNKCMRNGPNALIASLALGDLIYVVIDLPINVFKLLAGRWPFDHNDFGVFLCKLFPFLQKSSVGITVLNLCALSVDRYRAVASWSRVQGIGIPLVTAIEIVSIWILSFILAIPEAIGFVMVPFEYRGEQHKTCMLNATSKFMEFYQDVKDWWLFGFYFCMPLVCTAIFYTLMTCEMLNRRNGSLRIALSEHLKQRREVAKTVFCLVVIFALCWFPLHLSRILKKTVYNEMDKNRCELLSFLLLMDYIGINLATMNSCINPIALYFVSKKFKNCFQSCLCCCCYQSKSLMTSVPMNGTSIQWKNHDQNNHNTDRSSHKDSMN
Method in brief: (§2)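 Membrane binding assay on human receptors. ETA came from the neuroblastoma-derived line SK-N-MC and ETB from Girardi heart cells. Inhibition was expressed as IC50.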

[3] = molecular target: T3, Endothelin receptor type B (Sus scrofa, UniProt P35463); assay: Binding affinity towards endothelin B receptor in porcine cerebellum membranes; assay type: cell membranes, Membrane; method in brief: as §1
T3 sequence (P35463 whole entry): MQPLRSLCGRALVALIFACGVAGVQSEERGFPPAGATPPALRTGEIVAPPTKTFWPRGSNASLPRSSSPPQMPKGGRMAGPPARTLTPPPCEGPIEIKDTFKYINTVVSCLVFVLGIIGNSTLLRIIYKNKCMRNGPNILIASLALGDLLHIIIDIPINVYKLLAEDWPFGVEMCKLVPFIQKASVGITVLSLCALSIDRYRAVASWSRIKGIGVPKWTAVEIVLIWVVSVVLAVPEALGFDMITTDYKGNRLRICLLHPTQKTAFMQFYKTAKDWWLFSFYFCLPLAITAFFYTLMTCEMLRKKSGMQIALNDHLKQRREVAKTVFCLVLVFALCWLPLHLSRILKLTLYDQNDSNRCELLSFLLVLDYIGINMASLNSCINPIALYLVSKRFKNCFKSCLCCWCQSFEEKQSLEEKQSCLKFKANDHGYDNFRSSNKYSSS

[4] = molecular target: T4, Endothelin receptor type B (Homo sapiens, UniProt P24530); assay: Binding affinity towards Endothelin B receptor in human girardi heart cell membranes; method in brief: as §2
T4 sequence (P24530 whole entry): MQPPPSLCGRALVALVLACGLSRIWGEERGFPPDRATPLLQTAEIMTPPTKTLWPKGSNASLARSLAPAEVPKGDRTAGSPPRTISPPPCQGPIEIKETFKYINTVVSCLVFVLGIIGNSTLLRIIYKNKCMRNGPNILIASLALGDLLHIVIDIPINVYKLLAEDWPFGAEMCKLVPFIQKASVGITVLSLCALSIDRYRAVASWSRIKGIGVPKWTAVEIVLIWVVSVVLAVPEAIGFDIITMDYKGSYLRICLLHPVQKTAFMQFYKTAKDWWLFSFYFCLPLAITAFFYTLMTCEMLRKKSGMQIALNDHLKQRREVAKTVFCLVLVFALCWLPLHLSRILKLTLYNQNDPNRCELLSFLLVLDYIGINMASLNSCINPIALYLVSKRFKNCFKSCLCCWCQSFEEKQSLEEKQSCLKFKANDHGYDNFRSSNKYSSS

[5] = Ability to antagonize ET-1 mediated constriction in rabbit pulmonary arteries; assay type: functional, Oryctolagus cuniculus
[6] = Ability to antagonize ET-A mediated vasoconstrictor activity in isolated porcine coronary arteries; assay type: functional; settings: read-out: pA2 (converted)
Method in brief: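 Isolated porcine coronary artery rings were contracted with ET-1, an ETA-mediated response, following a reported method. Antagonism was quantified as a pA2 value.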

[7] = Antagonistic activity against Endothelin B receptor by BQ-3020 induced constriction in isolated rabbit pulmonary arteries; assay type: functional; settings: Oryctolagus cuniculus; read-out: pA2 (converted)
Method in brief: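 Isolated rabbit pulmonary arteries were contracted with the ETB-selective agonist BQ-3020, following a previously reported protocol. Antagonist potency was given as pA2.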

[8] = Inhibitory activity against ET 1 induced calcium increase in human Girardi heart cells; assay type: functional, cell-based
Method in brief: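 Intracellular Ca2+ rise in intact human Girardi heart cells was induced by ET-1, run by a reported method. Inhibition was expressed as IC50. Compounds were also applied alone at 100 µM to check for any rise in [Ca2+]i.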

[9] = molecular target: T4, Endothelin receptor type B; assay: Binding affinity rowards Endothelin B receptor in human girardi heart cell membranes; method in brief: as §2

Compound: Cc1[nH]c2ccccc2c1C[C@H]1NC(=O)[C@H](C2CC2)NC(=O)[C@@H](C2CCCC2)NC(=O)[C@@H]2CCCN2C(=O)[C@@H](CC(=O)O)NC1=O
IC50 (Endothelin-1 receptor [1]): 1.8 nM
IC50 (Endothelin-1 receptor [2]; sk-n-mc): 2.9 nM
IC50 [3]: 59 nM
IC50 ([4]; heart): 130 nM

Compound: O=C(O)C[C@H]1NC(=O)[C@@H](Cc2c(Br)[nH]c3ccccc23)NC(=O)[C@H](C2CC2)NC(=O)[C@@H](C2CCCC2)NC(=O)[C@@H]2CCCN2C1=O
IC50 (Endothelin-1 receptor [1]): 4.9 nM
pA2 [5]: 5.7
IC50 (Endothelin-1 receptor [2]; sk-n-mc): 8.6 nM
IC50 [3]: 15 nM
Kb [6]: 31.6 nM
IC50 ([4]; heart): 29 nM

Compound: CCCCC(NC(=O)[C@@H](Cc1c(C#N)[nH]c2ccccc12)NC(=O)C(NC(=O)N1[C@H](C)CCC[C@@H]1C)C(C)C)C(=O)O (stereo partly specified)
Kb [7]: 3.16 nM
IC50 (Endothelin-1 receptor [2]): 2400 nM
IC50 [3]: 2.3 nM
IC50 [8]: 4 nM
IC50 [4]: 5 nM

Compound: CCCCC(NC(=O)[C@@H](Cc1c(Br)[nH]c2ccccc12)NC(=O)C(NC(=O)N1[C@H](C)CCC[C@@H]1C)C1CC1)C(=O)O (stereo partly specified)
IC50 (Endothelin-1 receptor [1]): 3.8 nM
pA2 [5]: 6.4
IC50 (Endothelin-1 receptor [2]): 13 nM
IC50 [3]: 0.81 nM
Kb [6]: 12.6 nM
IC50 [4]: 1.1 nM

Compound: CCCCC(NC(=O)[C@@H](Cc1c(C)[nH]c2ccccc12)NC(=O)C(NC(=O)N1[C@H](C)CCC[C@@H]1C)C1CC1)C(=O)O (stereo partly specified)
IC50 (Endothelin-1 receptor [1]): 5.7 nM
IC50 [3]: 2.9 nM

Compound: CCCCC(NC(=O)[C@@H](Cc1c(C#N)[nH]c2ccccc12)NC(=O)C(CC(C)C)NC(=O)N1[C@H](C)CCC[C@@H]1C)C(=O)O (stereo partly specified)
IC50 (Endothelin-1 receptor [1]): 470 nM
IC50 [3]: 1.6 nM

Compound: CCCCC(NC(=O)[C@@H](Cc1c(Cl)[nH]c2ccccc12)NC(=O)C(CC1CC1)NC(=O)N1[C@H](C)CCC[C@@H]1C)C(=O)O (stereo partly specified)
IC50 (Endothelin-1 receptor [1]): 14 nM
IC50 [3]: 6.2 nM

Compound: Cc1[nH]c2ccccc2c1C[C@H]1NC(=O)[C@H](CC(C)C)NC(=O)[C@@H](C(C)C)NC(=O)[C@@H]2CCCN2C(=O)[C@@H](CC(=O)O)NC1=O
IC50 (Endothelin-1 receptor [1]): 51 nM
IC50 [3]: 870 nM

Compound: CCCCC(NC(=O)[C@@H](Cc1c(Cl)[nH]c2ccccc12)NC(=O)C(CCC)NC(=O)N1[C@H](C)CCC[C@@H]1C)C(=O)O (stereo partly specified)
IC50 (Endothelin-1 receptor [1]): 20 nM
IC50 [3]: 7.9 nM

Compound: CSCCC(NC(=O)[C@@H](Cc1c(C)[nH]c2ccccc12)NC(=O)C(NC(=O)N1[C@H](C)CCC[C@@H]1C)C1CC1)C(=O)O (stereo partly specified)
IC50 (Endothelin-1 receptor [1]): 1 nM
IC50 (Endothelin-1 receptor [2]): 3 nM
IC50 [3]: 2.9 nM
IC50 [4]: 4 nM

Second part, the compound after the results:

IC50 (Endothelin-1 receptor [1]): 3.8 nM
IC50 [3]: 76 nM
Compound: CC(C)CC(NC(=O)N1[C@H](C)CCC[C@@H]1C)C(=O)N[C@H](Cc1c(Br)[nH]c2ccccc12)C(=O)NC(Cc1cnc[nH]1)C(=O)O (stereo partly specified)

IC50 (Endothelin-1 receptor [1]): 1.9 nM
IC50 (Endothelin-1 receptor [2]): 6.4 nM
IC50 [3]: 1.8 nM
IC50 [9]: 3.6 nM
Compound: CCSCC(NC(=O)[C@@H](Cc1c(Br)[nH]c2ccccc12)NC(=O)C(CC(C)C)NC(=O)N1[C@H](C)CCC[C@@H]1C)C(=O)O (stereo partly specified)

IC50 (Endothelin-1 receptor [1]): 9.6 nM
IC50 [3]: 13 nM
Compound: CCCCC(NC(=O)[C@@H](Cc1c(C)[nH]c2ccccc12)NC(=O)C(CC(C)C)NC(=O)N1[C@H](C)CCC[C@@H]1C)C(=O)O (stereo partly specified)

IC50 (Endothelin-1 receptor [1]): 2.4 nM
IC50 [3]: 1.9 nM
Compound: CCCSCC(NC(=O)[C@@H](Cc1c(Br)[nH]c2ccccc12)NC(=O)C(CC(C)C)NC(=O)N1[C@H](C)CCC[C@@H]1C)C(=O)O (stereo partly specified)

IC50 (Endothelin-1 receptor [1]): 8 nM
IC50 [3]: 13 nM
Compound: CSCCC(NC(=O)[C@@H](Cc1c(C)[nH]c2ccccc12)NC(=O)C(CC(C)C)NC(=O)N1[C@H](C)CCC[C@@H]1C)C(=O)O (stereo partly specified)

IC50 (Endothelin-1 receptor [1]): 5.6 nM
IC50 [3]: 2.5 nM
Compound: CCCCC(NC(=O)[C@@H](Cc1c(Br)[nH]c2ccccc12)NC(=O)C(CC(C)C)NC(=O)N1[C@H](C)CCC[C@@H]1C)C(=O)O (stereo partly specified)

IC50 (Endothelin-1 receptor [1]): 9.8 nM
IC50 [3]: 4.2 nM
Compound: C=CCC(NC(=O)[C@@H](Cc1c(Br)[nH]c2ccccc12)NC(=O)C(CC(C)C)NC(=O)N1[C@H](C)CCC[C@@H]1C)C(=O)O (stereo partly specified)
